Experimental data gathered from unrelated publications.
Each line is one published result; the experiments were not run side by side. ≈ marks a conversion by molar mass, not a printed value.
Effect on: microbial growth

Nc1ccc(-c2nc(-c3ccc(Oc4ccccc4)cc3)no2)cc1 — MIC (Enterococcus faecium; broth dilution; 24 h): > 32 µg/mL
O=C(O)c1cn(C2CC2)c2cc(N3CCNCC3)c(F)cc2c1=O — MIC (Mycobacterium intracellulare; broth dilution; ATCC23068): 0.63 µg/mL (≈ 1.9 µM)
O=C(O)CCc1ccccc1Oc1ccc(-c2noc(-c3ccc(O)cc3)n2)cc1 — MIC (Enterococcus faecium; broth dilution; 24 h): > 32 µg/mL
O=C(O)c1cccc(-n2c(/C=C/c3ccc(F)c(F)c3)nc3ccccc3c2=O)c1 — MIC (Enterococcus faecium; broth dilution; NCTC7171): > 128 µg/mL
CC(C)Oc1c(NC(=O)c2ccc(NC(=O)[C@H](CC(N)=O)NC(=O)c3ccc(NC(=O)c4ccc(C#N)cc4)cc3)cc2)ccc(C(=O)Nc2ccc(C(=O)O)cc2)c1O — MIC (Citrobacter freundii; DSM30039): ≤ 0.03 µg/mL
CC(=O)Oc1cccc(-n2c(/C=C/c3ccc([N+](=O)[O-])cc3)nc3ccccc3c2=O)c1 — MIC (Enterococcus faecium; broth dilution; NCTC7171): 64 µg/mL (≈ 150 µM)
C[C@@H](O)[C@H]1C(=O)N2C(C(=O)O)=C(S[C@@H]3CN[C@H](C(=O)N(C)C)C3)[C@H](C)[C@H]12 — MIC (Citrobacter freundii; broth dilution; clinical isolate): > 64 µg/mL
O=C(O)c1cccc(-n2c(/C=C/c3ccc(Cl)cc3)nc3ccncc3c2=O)c1 — MIC (Enterococcus faecium; broth dilution; NCTC7171): > 128 µg/mL
O=C(O)Cc1ccccc1Oc1ccc(-c2noc(-c3ccc(O)cc3)n2)cc1 — MIC (Enterococcus faecium; broth dilution; 24 h): > 32 µg/mL
CC(C)Oc1c(-n2cc(-c3ccc(NC(=O)C(CC(N)=O)NC(=O)c4ccc(NC(=O)c5ccc(C#N)cc5)cc4)cc3)nn2)ccc(C(=O)Nc2ccc(C(=O)O)cc2)c1O (stereo not drawn) — MIC (Citrobacter freundii; DSM30039): 0.5 µg/mL (≈ 0.598 µM)
O=[N+]([O-])c1ccc(-c2nc(-c3ccc(Oc4ccccc4)cc3)no2)cc1 — MIC (Enterococcus faecium; broth dilution; 24 h): > 32 µg/mL
CC(C)Oc1c(NC(=O)c2ccc(NC(=O)c3ccc(NC(=O)[C@H](CC(N)=O)NC(=O)c4ccc(NC(=O)c5ccc(C#N)s5)cc4)cc3)c(OC(C)C)c2O)ccc(C(=O)O)c1O — MIC (Citrobacter freundii; DSM30039): 0.5 µg/mL (≈ 0.561 µM)
O=C(O)c1cccc(-n2c(/C=C/c3ccc(C#CCO)cc3)nc3ccccc3c2=O)c1 — MIC (Enterococcus faecium; broth dilution; NCTC7171): > 128 µg/mL
CC(C)Oc1c(NC(=O)c2ccc(NC(=O)[C@H](CC(N)=O)NC(=O)c3ccc(NC(=O)c4ccc(C#N)s4)cc3)cc2)ccc(C(=O)Nc2ccc(C(=O)O)cc2)c1O — MIC (Citrobacter freundii; DSM30039): ≤ 0.03 µg/mL
NC(=O)c1cccc(-n2c(/C=C/c3ccc(F)cc3)nc3ccccc3c2=O)c1 — MIC (Enterococcus faecium; broth dilution; NCTC7171): > 128 µg/mL
